In brackets after ≈: the same amount, converted by molar mass. Activity calls are given as the source filed them. No cut-off for these calls is given here.
What was measured:
[1] = Drug distribution in Sprague-Dawley rat ascites fluid measured at 0.5 hrs; assay type: ADME, tissue-based, Ascitic fluid; conditions: read-out: Ct
Summary of the method: (§1)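 Sprague–Dawley rats were dosed with TNP-2198. Concentrations were measured in plasma (ng/mL) and in tissues or contents (ng/g) at 0.5, 2, 6, 12 and 24 h after dosing. Values below the limit of quantification are reported as BLOQ.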

Clostridioides difficile [2] = test: Antibacterial activity against fluoroquinolone-resistant Clostridioides difficile CB1941 harboring gyrAD71Y/T82A mutant measured after 3 days; assay type: functional; conditions: CB1941, 72 h, time 3 day
Prevotella disiens = test: Antibacterial activity against Prevotella disiens MMX 3446; assay type: functional
[3] = Drug distribution in Sprague-Dawley rat brain measured at 12 hrs; assay type: ADME, tissue-based; conditions: in vivo, BLD = below limit of detection; summary of the method: as §1
[4] = Drug distribution in Sprague-Dawley rat plasma measured at 24 hrs; assay type: ADME, cell-free; conditions: BLD = below limit of detection; summary of the method: as §1
[5] = Drug distribution in Sprague-Dawley rat brain measured at 6 hrs; assay type: ADME, tissue-based; conditions: read-out: Ct; summary of the method: as §1
Gardnerella vaginalis [6] = test: Resistance development in Gardnerella vaginalis MMX 5973 assessed as spontaneous resistance frequency using at 4.50 x 10^8 CFU inoculum at 2 ug/ml; assay type: functional; conditions: dose 2 µg/ml
Summary of the method: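 Resistant colonies were counted at each drug concentration in two separate tests (test 1, test 2) and averaged. The spontaneous resistance frequency was taken from the mean colony count relative to the inoculum plated. Drug levels tested were 0.5, 1, 2 and 4 µg/mL, and a mutation prevention concentration (MPC) was also reported.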

[7] = Drug distribution in Sprague-Dawley rat large intestine content measured at 24 hrs; assay type: ADME, tissue-based; conditions: read-out: Ct; summary of the method: as §1
[8] = AUC in Sprague-Dawley rat at 10 mg/kg, iv; assay type: ADME, organism-based; parameters: dose 10 mg/kg, route iv; conditions: in vivo
Summary of the method: (§2)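 Plasma PK after single intravenous or oral dosing. Mice C57BL/6 at 5 mg/kg IV or 20 mg/kg PO; Sprague–Dawley rats at 10 mg/kg IV or 50 mg/kg PO; beagle dogs at 5 mg/kg IV or 25 mg/kg PO. AUC reported in ng·h/mL. Clearance from the IV arms in mL/min·kg.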

Bacteroides ovatus = test: Antibacterial activity against metronidazole-resistant Bacteroides ovatus MMX 3504; assay type: functional
Staphylococcus aureus = test: Antibacterial activity against Staphylococcus aureus ATCC 29213; assay type: functional
[9] = Drug distribution in Sprague-Dawley rat vaginal tissue measured at 12 hrs; assay type: ADME, tissue-based, Vagina; conditions: female, read-out: Ct; summary of the method: as §1
Clostridioides difficile [10] = test: Antibacterial activity against Clostridioides difficile clinical isolate USA; assay type: functional
[11] = Drug distribution in Sprague-Dawley rat plasma measured at 0.5 hrs; assay type: ADME, cell-free; summary of the method: as §1
[12] = Drug distribution in Sprague-Dawley rat large intestine content measured at 2 hrs; assay type: ADME, tissue-based; conditions: read-out: Ct; summary of the method: as §1
[13] = Drug distribution in Sprague-Dawley rat brain measured at 24 hrs; assay type: ADME, tissue-based; conditions: in vivo, BLD = below limit of detection; summary of the method: as §1
Clostridioides difficile [14] = test: Antibacterial activity against Clostridioides difficile CB1921 ATCC BAA1382 measured after 3 days; assay type: functional; conditions: CB1921 ATCC BAA1382, 72 h, time 3 day
[15] = Volume of distribution at steady state in C57BL/6 mouse at 5 mg/kg, iv; assay type: ADME, organism-based; conditions: in vivo, read-out: Vdss
[16] = Drug distribution in Sprague-Dawley rat plasma measured at 6 hrs; assay type: ADME, cell-free; summary of the method: as §1
[17] = AUC in Beagle dog at 25 mg/kg, po; assay type: ADME, organism-based, Canis lupus familiaris; parameters: dose 25 mg/kg, route po; conditions: in vivo; summary of the method: as §2
[18] = Drug distribution in Sprague-Dawley rat stomach content measured at 2 hrs; assay type: ADME, tissue-based; conditions: read-out: Ct; summary of the method: as §1
[19] = Drug distribution in Sprague-Dawley rat gums measured at 6 hrs; assay type: ADME, tissue-based, Gingiva; conditions: read-out: Ct; summary of the method: as §1
[20] = Drug distribution in Sprague-Dawley rat stomach tissue measured at 6 hrs; assay type: ADME, tissue-based; conditions: read-out: Ct; summary of the method: as §1
[21] = Drug distribution in Sprague-Dawley rat stomach content measured at 6 hrs; assay type: ADME, tissue-based; conditions: read-out: Ct; summary of the method: as §1
[22] = Oral bioavailability in Sprague-Dawley rat at 50 mg/kg; assay type: ADME, organism-based; conditions: in vivo
[23] = Drug distribution in Sprague-Dawley rat plasma measured at 12 hrs; assay type: ADME, cell-free; summary of the method: as §1
Fusobacterium nucleatum = test: Antibacterial activity against Fusobacterium nucleatum ATCC 10953; assay type: functional
[24] = Volume of distribution at steady state in Beagle dog at 5 mg/kg, iv; assay type: ADME, organism-based, Canis lupus familiaris; conditions: in vivo, read-out: Vdss
[25] = AUC in Sprague-Dawley rat at 50 mg/kg, po; assay type: ADME, organism-based; parameters: dose 50 mg/kg, route po; conditions: in vivo; summary of the method: as §2
[26] = Drug distribution in Sprague-Dawley rat vaginal tissue measured at 6 hrs; assay type: ADME, tissue-based, Vagina; conditions: female, read-out: Ct; summary of the method: as §1
[27] = Drug distribution in Sprague-Dawley rat vaginal tissue measured at 0.5 hrs; assay type: ADME, tissue-based, Vagina; conditions: female, read-out: Ct; summary of the method: as §1
Clostridioides difficile [28] = test: Antibacterial activity against Clostridioides difficile BAA 1382; assay type: functional
Helicobacter pylori [29] = test: Antibacterial activity against Helicobacter pylori clinical isolate China; assay type: functional
Bifidobacterium breve = test: Antibacterial activity against Bifidobacterium ATCC 15698; assay type: functional
Syrian golden hamster = test: Antibacterial activity against Clostridioides difficile UNT-103-1 infected in Syrian hamster assessed as survival at 5 mg/kg, po administered once a daily for 5 days after 18 hrs post 10 mg/kg clindamycin treatment; assay type: functional, Mesocricetus auratus; conditions: time 5 day
Summary of the method: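 Male Golden Syrian hamsters (80-90 g), housed singly, were gavaged with C. difficile UNT103-1 grown in sporulation medium broth and diluted to OD600 1 in prereduced broth. […] From 18 h later, drug or vehicle was given by oral gavage once daily for 5 days. Survival was recorded through day 21.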

[30] = Half life in Beagle dog at 25 mg/kg, po; assay type: ADME, organism-based, Canis lupus familiaris; conditions: in vivo
Summary of the method: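 Single-dose PK of TNP-2198 was run in C57BL/6 mice (IV 5 mg/kg; PO 20 mg/kg) and beagle dogs (IV 5 mg/kg; PO 25 mg/kg). Terminal half-life (h) was derived from plasma profiles, together with Tmax, Vdss, CL, AUC and oral bioavailability.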

[31] = Drug distribution in Sprague-Dawley rat vaginal secretion measured at 2 hrs; assay type: ADME, tissue-based, Vaginal fluid; conditions: female, read-out: Ct; summary of the method: as §1
Helicobacter pylori [32] = test: Bactericidal activity against Helicobacter pylori ATCC 700824 assessed as reduction in CFU at 4 to 16 times MIC by time kill assay; assay type: functional, organism-based
[33] = Volume of distribution at steady state in Sprague-Dawley rat at 10 mg/kg, iv; assay type: ADME, organism-based; conditions: in vivo, read-out: Vdss
Helicobacter pylori [34] = test: Antibacterial activity against Helicobacter pylori infected in C57/BL6 mouse assessed as bacterial load in stomach at 1 mg/kg administered twice daily via oral gavage starting from 7 days post inoculation and administered for 7 days in presence of 10 mg/kg clarithromycin and 20 mg/kg amoxicillin (reference value: 5.25 log10CFU); assay type: functional; conditions: time 7 day
[35] = Drug distribution in Sprague-Dawley rat large intestine content measured at 0.5 hrs; assay type: ADME, tissue-based; conditions: read-out: Ct; summary of the method: as §1
Gardnerella vaginalis [36] = test: Antibacterial activity against Gardnerella vaginalis ATCC 14018; assay type: functional
[37] = Drug distribution in Sprague-Dawley rat vaginal secretion measured at 12 hrs; assay type: ADME, tissue-based, Vaginal fluid; conditions: female, read-out: Ct; summary of the method: as §1
[38] = Clearance in C57BL/6 mouse at 5 mg/kg, iv; assay type: ADME, organism-based; conditions: in vivo; summary of the method: as §2
Gardnerella vaginalis [39] = test: Antibacterial activity against Gardnerella vaginalis clinical isolate USA; assay type: functional
[40] = Clearance in Sprague-Dawley rat at 10 mg/kg, iv; assay type: ADME, organism-based; conditions: in vivo; summary of the method: as §2
[41] = Tmax in C57BL/6 mouse at 20 mg/kg, po; assay type: ADME, organism-based; conditions: in vivo

CO[C@H]1/C=C/O[C@@]2(C)Oc3c(C)c(O)c4c(c3C2=O)C2=NC3(CCN(CCn5c([N+](=O)[O-])cnc5C)CC3)NC2=C(NC(=O)/C(C)=C\C=C\[C@H](C)[C@H](O)[C@@H](C)[C@@H](O)[C@@H](C)[C@H](OC(C)=O)[C@@H]1C)C4=O [RIFASUTENIZOL]
concentration at 0.5 h [1]: 2620 ng/g
MIC (Clostridioides difficile [2]): ≤ 0.002 µg/mL
MIC (Prevotella disiens): 0.015 µg/mL (≈ 0.0159 µM)
Ct [3]: Bld
Cp [4]: Bld
concentration at 6 h [5]: 156 ng/g
Activity (Gardnerella vaginalis [6]): <2 10^-9No_unit
concentration at 24 h [7]: 53.9 ng/g
AUC [8]: 6490 ng·h/mL
MIC (Bacteroides ovatus): 0.12 µg/mL (≈ 0.127 µM)
MIC (Staphylococcus aureus): 0.015 µg/mL (≈ 0.0159 µM)
concentration at 12 h [9]: 35.8 ng/g
MIC (Clostridioides difficile [10]): 0.002 µg/mL (≈ 0.00212 µM)
MIC90 (Clostridioides difficile [10]): 1 µg/mL (≈ 1.06 µM)
concentration at 0.5 h [11]: 1700 ng/mL
concentration at 2 h [12]: 1170 ng/g
Ct [13]: Bld
MIC (Clostridioides difficile [14]): ≤ 0.002 µg/mL
Vd [15]: 0.9 L/kg
concentration at 6 h [16]: 1440 ng/mL
AUC [17]: 14800 ng·h/mL
concentration at 2 h [18]: 1.75e+06 ng/g
concentration at 6 h [19]: 3660 ng/g
concentration at 6 h [20]: 10600 ng/g
concentration at 6 h [21]: 28800 ng/g
bioavailability [22]: 48%
concentration at 12 h [23]: 4.33 ng/mL
MIC (Fusobacterium nucleatum): 0.12 µg/mL (≈ 0.127 µM)
Vd [24]: 2.8 L/kg
AUC [25]: 15400 ng·h/mL
concentration at 6 h [26]: 2590 ng/g
concentration at 0.5 h [27]: 2800 ng/g
MIC (Clostridioides difficile [28]): 0.00025 µg/mL (≈ 0.000265 µM)
MIC (Helicobacter pylori [29]): ≤ 0.002 µg/mL
MIC (Bifidobacterium breve): 0.015 µg/mL (≈ 0.0159 µM)
Activity (Syrian golden hamster): 100%
half-life [30]: 3.4 h
concentration at 2 h [31]: 43700 ng/g
Activity (Helicobacter pylori [32]): Active
Vd [33]: 1.6 L/kg
Activity (Helicobacter pylori [34]): 1.7 log10CFU
concentration at 0.5 h [35]: 1480 ng/g
MIC (Gardnerella vaginalis [36]): 0.004 µg/mL (≈ 0.00424 µM)
concentration at 12 h [37]: 366 ng/g
clearance [38]: 23 mL/min/kg
MIC (Gardnerella vaginalis [39]): ≤ 0.004 µg/mL
MIC90 (Gardnerella vaginalis [39]): 0.06 µg/mL (≈ 0.0636 µM)
clearance [40]: 26 mL/min/kg
Tmax [41]: 0.5 h

Reference: ChEMBL document CHEMBL5131497, “Design, Synthesis, and Characterization of TNP-2198, a Dual-Targeted Rifamycin-Nitroimidazole Conjugate with Potent Activity against Microaerophilic and Anaerobic Bacterial Pathogens” (J Med Chem, 2022)
